Source: article PMC7007330 (Molecular microbiology, 2019)
“Also recorded” adds a separate entry of the source. Where two headings read alike, the source gives them in different places.

Tests used:
RsbU45–313 R134A = target: T1, RsbU45–313 R134A (Chlamydia trachomatis, UniProt A0A0H3MDU0, R134A); test: Surface plasmon resonance, R134A variant; format: binding; conditions: read-out: KD (estimated, steady state affinity), SPR, PBS
T1 sequence (A0A0H3MDU0 45-313 R134A): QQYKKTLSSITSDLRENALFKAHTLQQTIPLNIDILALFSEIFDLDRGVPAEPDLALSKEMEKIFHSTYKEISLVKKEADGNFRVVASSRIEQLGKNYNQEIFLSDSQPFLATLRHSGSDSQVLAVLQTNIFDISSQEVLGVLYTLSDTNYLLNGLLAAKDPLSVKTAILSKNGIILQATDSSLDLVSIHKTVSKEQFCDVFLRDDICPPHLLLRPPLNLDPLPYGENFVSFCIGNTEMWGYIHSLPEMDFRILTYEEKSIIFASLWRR

RsbU45–313 [1] = target: T2, RsbU45–313 (Chlamydia trachomatis, UniProt A0A0H3MDU0); test: Differential scanning fluorimetry; format: binding
RsbU45–313 [2] = target: T2, RsbU45–313; test: biochemical; format: binding
RsbU45–313 Q137A = target: T3, RsbU45–313 Q137A (Chlamydia trachomatis, UniProt A0A0H3MDU0, Q137A); test: Surface plasmon resonance, Q137A variant; format: binding; conditions: read-out: KD (estimated, steady state affinity), SPR, PBS
T3 sequence (A0A0H3MDU0 45-313 Q137A): T1 sequence (A0A0H3MDU0 45-313 R134A)

RsbU45–313 K140A/R134A = target: T4, RsbU45–313 K140A/R134A (Chlamydia trachomatis, UniProt A0A0H3MDU0, K140A/R134A); test: Surface plasmon resonance, K140A/R134A variant; format: binding; conditions: read-out: KD (estimated, steady state affinity), SPR, PBS
T4 sequence (A0A0H3MDU0 45-313 R134A/K140A): T1 sequence (A0A0H3MDU0 45-313 R134A)

RsbU45–313 K140A = target: T5, RsbU45–313 K140A (Chlamydia trachomatis, UniProt A0A0H3MDU0, K140A); test: Surface plasmon resonance, K140A variant; format: binding; conditions: read-out: KD (estimated, steady state affinity), SPR, PBS
T5 sequence (A0A0H3MDU0 45-313 K140A): T1 sequence (A0A0H3MDU0 45-313 R134A)

WT RsbU45–313 = WT RsbU45–313 (Chlamydia trachomatis, UniProt A0A0H3MDU0); format: binding; conditions: for SPR dose-dependent binding curves: Figure S3; for binding in initial SPR screening: ligands at 100 μM and 1 mM
[3] = tested on: wild-type Chlamydia trachomatis L2; test: Growth curves with chemical inhibitors; format: cell-based; conditions: L929 cells; HQNO 1 μM, BKA 0.25 μM added at infection; 0-72 hpi
[4] = tested on: RsbU* mutant strain of C. trachomatis L2; test: Growth curves with chemical inhibitors; format: cell-based, Chlamydia trachomatis; conditions: L929 cells; HQNO 1 μM added at infection
[5] = tested on: wild-type C. trachomatis L2; test: Progeny assay; format: cell-based, Chlamydia trachomatis; conditions: L929 cells; BKA 0.25 μM, HQNO 1 μM; 36 hpi then passaged
How it was run: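 L929 cells were infected with C. trachomatis L2 wild-type or RsbU* strains, with BKA (0.25 μM) and HQNO (1 μM) added at infection where indicated. At 36 hpi, wells were either fixed and stained with MicroTrack reagent, or water-lysed and passaged onto fresh host monolayers, then fixed and stained 36 h later. IFUs were counted, and fold change was taken as post-passage IFUs relative to first-36 h IFUs.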

[6] = tested on: wild-type C. trachomatis L2; test: Immunofluorescence microscopy of infected L929 cells, wild-type; format: cell-based, Chlamydia trachomatis
How it was run: (§1)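 L929 monolayers were grown to confluency on slides and infected with wild-type C. trachomatis L2 or RsbU* mutant. HQNO or BKA was added immediately after infection where indicated. At 24 and 72 hpi, cells were fixed in 100% methanol (10 min, RT), washed with HBSS then PBS, and stained with MicroTrack reagent (1:40 in PBS, 1 h 50 min, RT). Nuclei were stained with DAPI (10 min, RT, dark) and samples mounted in antifade. Imaging was by spinning-disk confocal at 150X, 7 Z-stacks, maximum projection.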

[7] = tested on: sodium-dependent NADH dehydrogenase; conditions: low concentrations (1 μM); cited from earlier work
RsbU* mutant = test: Immunofluorescence microscopy of infected L929 cells, RsbU* mutant; format: cell-based, Chlamydia trachomatis; conditions: 24 and 72 hours
How it was run: as §1

ATP translocases = conditions: cited from earlier work
[8] = 5 mM and 10 mM ligand, 10 μM RsbU45–313

**Q.** What does the source list for O=C(O)CCC(=O)C(=O)O [alpha-ketoglutarate]?
**A.** Kd (RsbU45–313 R134A): 526 µM; DSF temperature shift (RsbU45–313 [1]; [8]): Significant stabilizing temperature shifts; Kd (RsbU45–313 [2]; read-out: KD (ITC), single trial, 30 μM protein, PBS, data not shown): 25.8 µM; Kd (RsbU45–313 Q137A): 548 µM; Kd (RsbU45–313 K140A/R134A): 558 µM; Kd (RsbU45–313 K140A): 597 µM; SPR dose-dependent binding curves (WT RsbU45–313): show dose-dependent binding; binding in initial SPR screening (WT RsbU45–313): binding was only observed; Kd (WT RsbU45–313; read-out: KD (estimated, steady state affinity), SPR, WT RsbU45–313, PBS): 419 µM

**Q.** For CCCCCCCc1cc(O)c2ccccc2[n+]1[O-] [HQNO, 2-heptyl-4-hydrosyquinoline N-oxide], which “growth of wild-type Chlamydia (secY vs rpp30 genome copies)” value [3] is on record?
**A.** The value was “not statistically different from the RsbU* mutant growth at any time point; also recorded: marked reduction in growth”.

**Q.** What about the “growth of RsbU* mutant (secY vs rpp30 genome copies)” value [4] of the same compound?
**A.** The value was “does not have an additive effect on the growth defect”.

**Q.** What about the “progeny production (IFUs)” value [5] of the same compound?
**A.** Its value is “decrease in the number of IFUs produced compared to the initial infection”.

**Q.** What about the “inclusion morphology by confocal microscopy” value ([6]; 24 hours post-infection) of the same compound?
**A.** The value was “formed smaller inclusions and appear to contain fewer EBs”.

**Q.** And the “inclusion morphology by confocal microscopy” value ([6]; 72 hours post-infection)?
**A.** Its value is “inclusions that were grossly under-full”.

**Q.** And the “inhibition of sodium-dependent NADH dehydrogenase” value [7]?
**A.** The value was “selectively inhibit”.

**Q.** And the “levels of RsbU* Chlamydia or their dispersion within the host cell” value (RsbU* mutant)?
**A.** Its value is “appeared to have no effect”.

**Q.** With O=C(O)CC(=O)C(=O)O [oxaloacetate] as the compound, how does the DSF temperature shift (RsbU45–313 [1]; highest ligand concentration tested, only in one of two biological replicates) read?
**A.** The DSF temperature shift was “significant positive temperature shift”.

**Q.** And the Kd (RsbU45–313 [2])?
**A.** The Kd was 55.5 µM.

**Q.** And the “SPR dose-dependent binding curves” value (WT RsbU45–313)?
**A.** Its value is “show dose-dependent binding”.

**Q.** What about the “binding in initial SPR screening” value (WT RsbU45–313) of the same compound?
**A.** The value was “binding was only observed”.

**Q.** Which “SPR dose-dependent binding curves” value (WT RsbU45–313) does the source give for O=C(O)CCC(=O)O [succinate] here?
**A.** Its value is “do not appear to be binding”.

**Q.** For O=C(O)CC(O)C(=O)O (stereo not shown) [malate], which DSF temperature shift (RsbU45–313 [1]; [8]) is on record?
**A.** The DSF temperature shift was “Significant stabilizing temperature shifts”.

**Q.** And the Kd (RsbU45–313 [2])?
**A.** The Kd was 22 µM.

**Q.** And the “SPR dose-dependent binding curves” value (WT RsbU45–313)?
**A.** The value was “show dose-dependent binding”.

**Q.** What about the “binding in initial SPR screening” value (WT RsbU45–313) of the same compound?
**A.** Its value is “binding was only observed”.

**Q.** For O=C(O)CC(=O)O [malonate], which “SPR dose-dependent binding curves” value (WT RsbU45–313) is on record?
**A.** Its value is “do not appear to be binding”.

**Q.** For CO[C@H](C/C=C\C=C\CC/C=C/C[C@H](C)/C=C/C(=C\C(=O)O)CC(=O)O)/C(C)=C\C=C(/C)C(=O)O [BKA, bongkrekic acid], which “growth of wild-type Chlamydia (secY vs rpp30 genome copies)” value [3] is on record?
**A.** Its value is “decrease in the growth of wild-type Chlamydia”.

**Q.** And the “inhibition of ATP translocases” value (ATP translocases)?
**A.** Its value is “inhibit ATP translocases”.

**Q.** What about the “progeny production (IFUs)” value [5] of the same compound?
**A.** Its value is “decrease in IFUs produced”.

**Q.** What about the “morphology by confocal microscopy” value ([6]; 24 and 72 hours) of the same compound?
**A.** Its value is “No obvious morphological abnormalities”.

**Q.** What about the “levels of RsbU* Chlamydia or their dispersion within the host cell” value (RsbU* mutant) of the same compound?
**A.** Its value is “appeared to have no effect”.
